The subject of series [1] is Mus musculus. As to the kind of experiment: Toxicity in NMRI mouse assessed as spontaneous alteration performance ar 0.3 to 3 mg/kg, ip by Y-maze test. The series is classed as organism-based. Also on record: dose 0.3-3 mg/kg, route intraperitoneal. Conditions: in vivo. An outline of the steps: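 Spontaneous alternation in male NMRI mice. Drug given ip in saline at 0.3, 1 and 3 mg/kg, 30 min before testing, with or without scopolamine 1 mg/kg. Four groups per dose: control, scopolamine, drug alone, drug+scopolamine. Alternation % = actual alternations/(total arm entries − 2) × 100. ANOVA plus Fisher PLSD.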

Series [2] concerns the target 5-hydroxytryptamine receptor 7 (Homo sapiens, UniProt P34969). As to the kind of experiment: Displacement of [3H]LSD form human recombinant 5HT7 receptor. The essentials: (§1)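 Membranes from sf9 cells expressing human 5-HT6 (14 µg/mL) or 5-HT7 (38 µg/mL) incubated 90 min at 27 °C with 2 nM [3H]LSD in 50 mM Tris-HCl containing 10 mM MgSO4 and 0.5 mM EDTA. Nonspecific binding defined with clozapine (10 and 250 µM).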
Background: Displacement assays read how much labelled ligand stays bound in the presence of the test substance.

For series [3], the system named is Mus musculus. As to the kind of experiment: Antinociceptive activity against acetic acid-induced writhing in NMRI mouse assessed as number of stretches at 0.01 mg/kg, ip by writhing test. The series is classed as functional. Conditions: route intraperitoneal. The essentials: (§2)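 Groups of 8 male NMRI mice (20–24 g). Compound or reference given ip in saline (10 mL/kg) 15 min before ip 0.6% aqueous acetic acid (10 mL/kg). Stretches (back arching, pelvic rotation, hind-limb extension) counted over 10 min, beginning 10 min after acid. ANOVA + Fisher PLSD versus control.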
Background: An intraperitoneal irritant provokes the stretching counted in writhing tests.

For series [4], the target named is 5-hydroxytryptamine receptor 4 (Cavia porcellus) (UniProt O70528). As to the kind of experiment: Displacement of [3H]GR-113808 from 5HT4 receptor in guinea pig striatum membrane at 10 nM. The series is classed as cell membranes. An outline of the steps:
(§3)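 Guinea pig membranes (15 µg protein/mL) incubated 30 min at 37 °C with 0.6 nM [3H]GR113808 in 50 mM HEPES, pH 7.4, with fixed test concentrations. Nonspecific binding defined with 10 µM serotonin.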

The target of series [5] is T1, 5-hydroxytryptamine receptor 2C (Homo sapiens, UniProt P28335).
T1 sequence (P28335 whole entry): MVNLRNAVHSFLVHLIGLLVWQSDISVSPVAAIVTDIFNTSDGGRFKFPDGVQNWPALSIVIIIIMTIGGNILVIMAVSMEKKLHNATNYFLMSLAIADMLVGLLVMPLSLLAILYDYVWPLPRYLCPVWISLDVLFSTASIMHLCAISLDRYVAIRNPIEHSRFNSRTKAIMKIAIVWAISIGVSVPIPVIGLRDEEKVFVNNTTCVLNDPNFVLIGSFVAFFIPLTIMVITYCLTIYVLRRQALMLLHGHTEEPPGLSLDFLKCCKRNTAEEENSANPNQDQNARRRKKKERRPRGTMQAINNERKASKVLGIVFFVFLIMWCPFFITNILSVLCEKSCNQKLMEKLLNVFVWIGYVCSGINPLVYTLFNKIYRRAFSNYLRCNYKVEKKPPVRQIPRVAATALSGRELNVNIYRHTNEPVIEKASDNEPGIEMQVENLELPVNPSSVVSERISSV
As to the kind of experiment: Displacement of [3H]mesulergine from human recombinant 5HT2C receptor.

Series [6] has as its target T2, 5-hydroxytryptamine receptor 1A (Homo sapiens, UniProt P08908).
T2 sequence (P08908 whole entry): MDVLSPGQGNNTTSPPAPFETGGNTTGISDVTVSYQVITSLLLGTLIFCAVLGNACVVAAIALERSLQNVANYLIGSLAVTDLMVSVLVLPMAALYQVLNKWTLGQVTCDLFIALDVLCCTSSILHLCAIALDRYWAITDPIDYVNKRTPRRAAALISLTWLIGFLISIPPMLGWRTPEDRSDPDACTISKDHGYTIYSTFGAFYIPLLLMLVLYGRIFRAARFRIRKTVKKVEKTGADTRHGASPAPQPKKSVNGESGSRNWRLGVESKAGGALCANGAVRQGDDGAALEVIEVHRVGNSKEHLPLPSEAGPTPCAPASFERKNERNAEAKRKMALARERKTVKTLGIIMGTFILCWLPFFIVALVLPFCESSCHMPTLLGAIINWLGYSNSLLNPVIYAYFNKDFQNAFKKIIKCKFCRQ
As to the kind of experiment: Displacement of [3H]8OH-DPAT from human recombinant 5HT1A receptor.

Series [7] is described as follows: Toxicity in ip dosed NMRI mouse. It counts as organism-based. Particulars: in vivo. The essentials: (§4)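 Male NMRI mice (20–24 g) given ip drug in saline (10 mL/kg), groups of 4. Behavioural and neurological changes scored against controls by a standardized observation technique at 30 min, 3 h and 24 h post-dose. Approximate LD50 derived from deaths counted at 24 h.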

Series [8] concerns the target 5-hydroxytryptamine receptor 6 (Homo sapiens, UniProt P50406). As to the kind of experiment: Displacement of [3H]LSD form human recombinant 5HT6 receptor. An outline of the steps: as §1
For series [9], the target named is 5-hydroxytryptamine receptor 2A (Homo sapiens, UniProt P28223). As to the kind of experiment: Displacement of [3H]ketanserin form human recombinant 5HT2A receptor.
Series [10] concerns the target 5-hydroxytryptamine receptor 1D (Rattus norvegicus, UniProt P28565). As to the kind of experiment: Displacement of [3H]5OH-tryptamine rat recombinant 5HT1D receptor.
Series [11] has as its system Mus musculus. As to the kind of experiment: Antinociceptive activity against acetic acid-induced writhing in NMRI mouse assessed as number of stretches at 1 mg/kg, ip by writhing test. It counts as functional. Particulars: route intraperitoneal. An outline of the steps: as §2
The target in series [12] is 5-hydroxytryptamine receptor 4 (Cavia porcellus, UniProt O70528). As to the kind of experiment: Displacement of [3H]GR-113808 from 5HT4 receptor in guinea pig striatum membrane. It counts as cell membranes. An outline of the steps: as §3
In series [13] the test system is Mus musculus. As to the kind of experiment: Acute toxicity in NMRI mouse assessed as induction of convulsions at 100 to 300 mg/kg, ip by CNS activity test. The series is classed as organism-based, Central nervous system. On the set-up: dose 100-300 mg/kg, route intraperitoneal. Particulars: in vivo. The essentials: as §4
Series [14] concerns the target 5-hydroxytryptamine receptor 5A (Homo sapiens, UniProt P47898). As to the kind of experiment: Displacement of [3H]LSD form human recombinant 5HT5A receptor.

Structures are written as SMILES. pIC50, pKi: −log10 of the molar value.

Usually pIC50 stands for the IC50 on a negative log10 scale, so that one unit is a factor of ten. For orientation: inhibition means the drop in the measured response relative to a control, in per cent. Read a low inhibition as a response near the control. A word on the LD50: it is the dose at which mortality reaches 50%. What is called pKi is the Ki on a negative log10 scale, so that one unit is a factor of ten. A high value points to a low Ki.

5-hydroxytryptamine receptor 4, sequence (O70528 whole entry): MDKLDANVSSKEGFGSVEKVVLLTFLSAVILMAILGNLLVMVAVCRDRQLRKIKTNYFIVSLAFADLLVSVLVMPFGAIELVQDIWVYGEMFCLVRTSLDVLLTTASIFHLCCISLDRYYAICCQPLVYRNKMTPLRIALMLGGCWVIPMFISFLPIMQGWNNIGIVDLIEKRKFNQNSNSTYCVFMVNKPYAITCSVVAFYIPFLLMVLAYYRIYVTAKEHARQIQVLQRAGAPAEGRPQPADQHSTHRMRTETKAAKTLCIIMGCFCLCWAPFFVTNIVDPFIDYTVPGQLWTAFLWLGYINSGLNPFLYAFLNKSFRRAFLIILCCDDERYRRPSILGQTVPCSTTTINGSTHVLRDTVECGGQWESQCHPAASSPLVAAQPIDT
5-hydroxytryptamine receptor 4 (Cavia porcellus), sequence (O70528 whole entry): as above
5-hydroxytryptamine receptor 7, sequence (P34969 whole entry): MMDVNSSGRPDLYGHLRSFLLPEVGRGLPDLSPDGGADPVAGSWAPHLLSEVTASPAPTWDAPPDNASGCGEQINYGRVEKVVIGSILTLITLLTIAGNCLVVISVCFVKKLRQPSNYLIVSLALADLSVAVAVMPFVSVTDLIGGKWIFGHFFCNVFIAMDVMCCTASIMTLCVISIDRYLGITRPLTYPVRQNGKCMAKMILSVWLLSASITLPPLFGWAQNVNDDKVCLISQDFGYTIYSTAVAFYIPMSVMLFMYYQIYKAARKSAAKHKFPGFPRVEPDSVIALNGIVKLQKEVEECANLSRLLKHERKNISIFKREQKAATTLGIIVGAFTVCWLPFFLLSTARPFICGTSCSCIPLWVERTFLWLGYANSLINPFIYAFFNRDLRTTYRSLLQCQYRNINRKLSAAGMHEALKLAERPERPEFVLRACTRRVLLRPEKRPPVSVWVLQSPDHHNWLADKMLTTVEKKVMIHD
5-hydroxytryptamine receptor 2A, sequence (P28223 whole entry): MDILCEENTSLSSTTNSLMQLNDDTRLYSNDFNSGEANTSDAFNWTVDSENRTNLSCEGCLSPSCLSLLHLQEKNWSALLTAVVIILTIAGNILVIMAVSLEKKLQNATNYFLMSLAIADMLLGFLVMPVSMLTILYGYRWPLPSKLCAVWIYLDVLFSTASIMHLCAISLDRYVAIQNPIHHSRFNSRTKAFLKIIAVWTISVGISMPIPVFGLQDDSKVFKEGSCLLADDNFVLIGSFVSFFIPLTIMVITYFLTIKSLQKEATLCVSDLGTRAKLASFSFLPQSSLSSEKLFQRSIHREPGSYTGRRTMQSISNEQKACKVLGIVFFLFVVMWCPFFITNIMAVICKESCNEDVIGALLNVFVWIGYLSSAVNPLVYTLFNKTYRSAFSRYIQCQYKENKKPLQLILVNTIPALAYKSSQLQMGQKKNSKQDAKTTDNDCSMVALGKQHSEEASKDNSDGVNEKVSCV
5-hydroxytryptamine receptor 5A, sequence (P47898 whole entry): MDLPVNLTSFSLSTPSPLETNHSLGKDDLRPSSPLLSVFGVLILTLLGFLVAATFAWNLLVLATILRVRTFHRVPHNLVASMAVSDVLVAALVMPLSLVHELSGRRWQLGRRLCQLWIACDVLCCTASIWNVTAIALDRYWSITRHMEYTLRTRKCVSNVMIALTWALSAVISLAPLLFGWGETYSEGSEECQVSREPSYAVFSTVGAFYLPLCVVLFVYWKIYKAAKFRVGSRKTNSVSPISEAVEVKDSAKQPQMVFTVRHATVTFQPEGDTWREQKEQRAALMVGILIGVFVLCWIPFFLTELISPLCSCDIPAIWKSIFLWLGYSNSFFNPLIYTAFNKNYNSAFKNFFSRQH
5-hydroxytryptamine receptor 1D, sequence (P28565 whole entry): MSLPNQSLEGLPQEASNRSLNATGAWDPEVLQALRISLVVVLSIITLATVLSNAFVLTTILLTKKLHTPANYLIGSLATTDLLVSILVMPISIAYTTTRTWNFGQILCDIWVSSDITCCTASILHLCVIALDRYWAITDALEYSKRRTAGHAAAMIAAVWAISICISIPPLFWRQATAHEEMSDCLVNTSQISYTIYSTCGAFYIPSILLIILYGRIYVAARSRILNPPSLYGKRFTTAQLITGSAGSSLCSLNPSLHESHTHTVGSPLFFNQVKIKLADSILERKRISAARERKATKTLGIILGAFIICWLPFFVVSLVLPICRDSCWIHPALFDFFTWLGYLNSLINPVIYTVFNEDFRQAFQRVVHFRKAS
5-hydroxytryptamine receptor 6, sequence (P50406 whole entry): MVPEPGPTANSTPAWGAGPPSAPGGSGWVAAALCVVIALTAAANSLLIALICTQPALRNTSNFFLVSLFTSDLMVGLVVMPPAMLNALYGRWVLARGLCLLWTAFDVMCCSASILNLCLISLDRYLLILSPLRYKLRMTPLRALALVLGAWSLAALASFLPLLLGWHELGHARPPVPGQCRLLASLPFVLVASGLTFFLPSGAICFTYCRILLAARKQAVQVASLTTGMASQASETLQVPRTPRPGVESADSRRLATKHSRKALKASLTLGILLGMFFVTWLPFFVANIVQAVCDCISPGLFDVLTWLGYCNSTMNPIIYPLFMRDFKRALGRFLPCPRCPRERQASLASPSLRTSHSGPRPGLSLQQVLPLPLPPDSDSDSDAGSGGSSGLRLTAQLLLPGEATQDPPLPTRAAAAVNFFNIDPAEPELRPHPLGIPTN

For `CCCN1CCC(COc2nc3scc(C)c3n3cccc23)CC1`, the Activity result was “Non-toxic” with Mus musculus [1], 17.2 in the series with Mus musculus [3], 7.6 with Mus musculus [11] and “Toxic” with Mus musculus [13]. Also, the pIC50 in series [2] was under 6.00; in series [5], 7.14; in [6] it was 5.30; in series [8], under 5.00; in series [9], under 5.00; in [10] it was 5.34. In series [14], the pIC50 is under 5.00. In series [4], this compound showed an inhibition of 78%. The compound also displayed an LD50 in [7] of 200 mg/kg. The pKi in [12] is 8.76.

These data come from ChEMBL document CHEMBL1153939, “Novel antagonists of serotonin-4 receptors: synthesis and biological evaluation of pyrrolothienopyrazines” (Bioorg Med Chem, 2009).
